# GPR7 antag – GPR7 receptor antagonists, primary screen, cell-based, fluorescence, single concentration | GPR7-expressing cells, fluorescence antagonist assay | inhibition, % at 4.4 µM | 290,000 compounds, 1.1% hits | AID 1861, 2009; in the data active means inhibition above about 16%, passing the limit was not always enough;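 further: cells stimulated with the agonist NPW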
# OX1R antag-1 – antagonists of human orexin 1 receptor (OX1R); OX1R-expressing cells, FRET antagonist read-out; 330,000 compounds, 1.8% hits; Orexin/Hypocretin receptor type 1 (Homo sapiens), O43613; inhibition, % at 6.6 µM; in the data active means inhibition mostly above about 38%, no sharp cut-off; inactive means mostly below about 40%
# Target sequence (O43613 whole entry, looked up): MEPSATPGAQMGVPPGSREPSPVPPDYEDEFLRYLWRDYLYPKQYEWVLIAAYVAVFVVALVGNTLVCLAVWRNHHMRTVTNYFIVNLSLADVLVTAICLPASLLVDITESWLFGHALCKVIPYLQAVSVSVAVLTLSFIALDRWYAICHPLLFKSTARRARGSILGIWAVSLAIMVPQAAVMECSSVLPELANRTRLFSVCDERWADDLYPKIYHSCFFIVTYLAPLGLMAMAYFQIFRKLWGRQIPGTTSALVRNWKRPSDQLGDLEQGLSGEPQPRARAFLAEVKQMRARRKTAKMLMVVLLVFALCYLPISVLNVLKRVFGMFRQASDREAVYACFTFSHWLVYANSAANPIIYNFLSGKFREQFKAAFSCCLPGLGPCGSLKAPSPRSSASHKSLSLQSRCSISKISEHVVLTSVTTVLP
# TAAR1 ag – human TAAR1 agonists, primary screen, Fluo-8 calcium fluorescence, CHO RD-HGA16 cells | Trace amine-associated receptor 1 (Homo sapiens), Q96RJ0 | vehicle wells 0%, saturating PEA agonist 100% | activation, % at 3 µM | 360,000 compounds, 0.99% hits;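 active means activation above the mean activation of all test compounds in the run plus 3 SD, cut at about 38% in these data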
#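 Test system: RD-HGA16 (CHO) cells co-expressing Gα16 and hTAAR1; dosing: one-point dosing at 3 µM (nominal); timing: 17-24 h seeding, 75 min 37 °C dye, 30 min RT; signal: kinetic Fluo-8 calcium fluorescence; read-out basis: % activation relative to PEA EC100 response; controls: DMSO and PEA EC100; replicates: n 1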
# CHO parental Ca – ATP-evoked calcium signal inhibitors, parental CHO, primary screen, counter-screen for OX1R antagonist project, cell-based, fluorescence, Fluo-8 calcium dye; AID 463079, 2010; inhibition, % at 5.6 µM; 330,000 compounds, 0.63% hits; parental CHO-K1, ATP-induced calcium, Fluo-8 fluorescence;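 active means inhibition above that plate's mean sample inhibition plus 3 SD, cut at about 26% in these data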
#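 Test system: untransfected parental CHO cell line. Compound: one dose, 5.6 µM nominal. Detection: intracellular calcium via Fluo-8 no-wash fluorescent dye. Measure: % inhibition. Benchmarks: ATP-challenged DMSO wells low, unchallenged DMSO wells high.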
# TAAR1 antag – human TAAR1 antagonists, primary screen, Fluo-8 calcium fluorescence, CHO RD-HGA16 cells; Trace amine-associated receptor 1 (Homo sapiens), Q96RJ0; 360,000 compounds, 1.5% hits; inhibition, % at 3 µM; antagonist; AID 624466, 2012;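 active means inhibition above a per-plate cutoff, the mean inhibition of test compounds on that plate plus 3 SD, cut at about 49% in these data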
#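 Assay system: CHO-derived RD-HGA16 cells stably expressing human TAAR1 plus Gα16. Timing: 140 s kinetic read after compound, 140 s after agonist. Technique: kinetic Fluo-8 calcium fluorescence measurement. Measure: % inhibition of agonist calcium response.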
# OX1R antag-2 – OX1R (HCRTR1) antagonists, primary screen, fluorescence, CHO/OX1R cells, Fluo-8 calcium, orexin A | 330,000 compounds, 0.43% hits | inhibition, % at 5 µM | Fluo-8 calcium fluorescence;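 active means inhibition above its plate's threshold, mean inhibition of all tested compounds on the plate plus 3 SD, cut at about 37% in these data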
# OX1R HTRF conf – OX1R (HCRTR1) antagonists, confirmation, cell-based, HTRF. OX1R-expressing cells, HTRF antagonist assay. inhibition, % at 6.6 µM. shares compounds with OX1R antag-1. 1,800 compounds, 49% hits; in the data active means inhibition above about 55%;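 further: CHO cells expressing OX1R stimulated with orexin A at about EC80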
# CHO-K1 HTRF cnt – signal inhibition in parental CHO-K1 cells, counter-screen for OX1R antagonist project, cell-based, HTRF; 1,800 compounds, 48% hits; inhibition, % at 6.6 µM; shares compounds with OX1R antag-1; AID 493232, 2011; HTRF counterscreen; in the data active means inhibition above about 17%
# Numbers stand for hits; i = inactive; nt = no result given; + = active, no number. Most compounds without a hit are left out; they make up all but 4.6% or so of the library.
SMILES,GPR7 antag,OX1R antag-1,TAAR1 ag,CHO parental Ca,TAAR1 antag,OX1R antag-2,OX1R HTRF conf,CHO-K1 HTRF cnt
Cc1cc(NC(=O)CSc2nnc(-c3ccc(O)cc3)o2)no1,i,i,i,i,i,i,nt,nt
COc1ccc(CNC(=O)c2csc(Cc3ccccc3)n2)cc1,i,i,i,i,i,i,nt,nt
Cc1cccc(Nc2ccc(C(=O)O)cc2[N+](=O)[O-])c1C,i,i,i,i,i,i,nt,nt
O=C1C(Cl)=C(NCCCO)C(=O)c2ccccc21,i,+,i,i,i,i,67,104
Cc1cc(/C=N/n2c(COc3ccccc3)nc3ccccc3c2=O)c(O)c([N+](=O)[O-])c1,i,92,i,i,i,i,i,i
Cc1ccc(Cc2nnc(SCC(=O)Nc3ccccc3Cl)[nH]c2=O)cc1,nt,i,i,i,i,i,nt,nt
CCC(O)(CC)C(=O)N=Nc1c(O)[nH]c2ccccc12,i,i,i,i,i,i,nt,nt
NC(=O)c1c(NC(=O)Cn2cc([N+](=O)[O-])cn2)sc2c1CCCC2,i,101,i,i,i,i,i,i
N#C/C(=C\c1ccc([N+](=O)[O-])cc1)c1ccccn1,i,121,i,i,i,i,i,51
COc1ccc(-c2ncn(CCC#N)c2[N+](=O)[O-])cc1,i,85,i,i,i,i,i,42
O=C(c1ccc2c(c1)C(=O)N(CCCO)C2=O)c1ccc2c(c1)C(=O)N(CCCO)C2=O,i,149,i,i,i,i,56,67
O=C(NCCC1=CCCCC1)c1cc(COc2c(F)cccc2F)on1,i,i,i,i,i,i,nt,nt
O=C(NCc1ccccc1)c1onc(CSc2ccccc2)c1C(=O)NCc1ccccc1,nt,i,i,i,i,i,nt,nt
Cn1cnnc1Sc1ccc(C(=O)OCC(=O)NCC(F)(F)F)cc1[N+](=O)[O-],i,78,i,i,i,i,i,43
COc1cccc2cc(-c3cn4ccc(C)cc4n3)c(=O)oc12,i,86,i,i,i,i,91,i
Cc1ccc(NC(=O)CSc2nnc(-c3ccco3)o2)cc1,i,98.7,i,i,i,i,i,i
COc1ccc(C(=O)Nc2ccccc2C(=O)O)cc1Cl,i,i,i,i,i,i,nt,nt
COc1ccc(N(CC(=O)N/N=C/c2cc(Br)c(C)o2)S(=O)(=O)c2ccc(NC(C)=O)cc2)cc1,i,i,i,i,i,i,nt,nt
Cc1nc(Cc2nnc(SC(C)C(=O)Nc3ccccc3)o2)cs1 (centres undefined),nt,nt,i,nt,i,nt,nt,nt
O=C(O)CN1C(=O)/C(=C\c2cn(CC(=O)N3CCOCC3)c3ccccc23)SC1=S,i,100,i,i,i,i,i,49
Cc1ccc(/C=C2\SC(=O)N(CCC(=O)N3CCN(C)CC3)C2=O)cc1,i,126.4,i,i,i,i,i,26.9
O=C(Nc1ccc2c(c1)OCO2)C1CCCCN1S(=O)(=O)c1ccccc1 (centres undefined),i,i,i,i,i,i,nt,nt
Oc1c(C(c2cccs2)N2CCN(c3ccccc3)CC2)ccc2cccnc12 (centres undefined),i,i,nt,i,nt,i,nt,nt
CC[n+]1c(/C=C/c2ccc(N(C)C)cc2)ccc2ccccc21,i,94.0,i,i,i,i,82.5,103.5
O=S(=O)(c1ccccc1)C1Cc2ccccc2C1Cl (centres undefined),nt,i,i,i,i,i,nt,nt
SMILES,GPR7 antag,OX1R antag-1,TAAR1 ag,CHO parental Ca,TAAR1 antag,OX1R antag-2,OX1R HTRF conf,CHO-K1 HTRF cnt
COc1ccccc1NC(=O)Nc1nc(CC(=O)NC2CCCC2)cs1,nt,i,i,i,i,i,nt,nt
CSc1ccccc1OCc1cc(C(=O)NCc2ccc(C)s2)no1,i,i,i,i,i,i,nt,nt
COc1ccc(CCNC(=O)C2CCCN2C(=O)Nc2ccc(C)cc2)cc1OC (centres undefined),i,i,i,i,i,i,nt,nt
C=CCn1c(=N)c(C#N)cc2c(=O)n3ccccc3nc21,i,102,i,i,i,i,55,78
O=C1CCCC(O)=C1N=Nc1ccc(C(=O)O)cc1,i,86,i,i,i,i,72,64
COc1ccccc1N1CCN(S(=O)(=O)CCNC(=O)c2cccc(F)c2)CC1,nt,i,i,i,i,i,nt,nt
COc1ccc(-c2sc3ccc(OC)cc3c2C#CCCO)cc1,i,i,nt,i,nt,i,nt,nt
COc1cc(OC)c2cc(C(=O)N/N=C/c3cccc(OC)c3O)[nH]c2c1,i,77,i,i,i,i,72,i
O=[N+]([O-])c1cccc(OCc2cn3cccnc3n2)c1,i,130,i,i,i,i,i,27
Cc1ccc(C(=O)N/C(=C/c2ccc(-c3cccc([N+](=O)[O-])c3)o2)C(=O)NC(C)(C)C)cc1,i,84.8,i,i,i,i,69.4,i
c1cncc(-c2nnc(-c3cccnc3)nn2)c1,i,88,i,i,i,i,i,28
CN(C)S(=O)(=O)c1cccc2c1C(=O)c1ccccc1C2=O,i,105,i,i,i,i,i,i
Cc1cc(-n2c(=O)c(C#N)cc3c(=O)n4ccccc4nc32)no1,i,128,i,i,i,i,i,75
COc1cccc2oc3cc(C#Cc4ccccn4)ccc3c(=O)c12,i,79.3,i,i,i,i,63.8,i
CCOc1cc(/C=C2\CN(C)C/C(=C\c3ccc(O)c(OCC)c3)C2=O)ccc1O,i,i,i,i,i,i,nt,nt
CCCN1CNC(=S)N(c2ccc(C(=O)OCC)cc2)C1,i,i,i,i,i,i,nt,nt
O=C(Nc1ccc(Cl)c(C(F)(F)F)c1)[C@@H]1CC=C[C@@H]2CCN(Cc3ccccc3)C(=O)[C@@H]21,nt,84.1,i,i,i,i,85.3,i
Cc1c(O)ccc2c(-c3ccccc3)cc(=O)oc12,i,i,i,i,i,i,nt,nt
O=C1CCCC(O)=C1N=Nc1ccc2c(c1)OCO2,i,81,i,i,i,i,i,58
COC(=O)c1ccc2nc(-c3ccccc3)c(Cc3cccc(Cl)c3)n2c1,nt,nt,i,nt,i,nt,nt,nt
O=C(O)CCC(C(=O)O)n1c(O)c(C2=c3ccccc3=NC2=O)sc1=S (centres undefined),i,150,i,i,i,i,68,105
